From PubChem
SIAE inh – human SIAE inhibitors, primary screen, biochemical, fluorescence polarization, FP-Rh probe, 1536-well HTS; Sialate O-acetylesterase (Homo sapiens), Q9HAT2; SIAE FP-Rh probe binding; inhibition, % at 9.66 µM; 370,000 compounds, 0.69% hits;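 active = inhibition above a cutoff: mean of compounds within the control limits plus 3 SD of those, cut at about 17% in these data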;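 also: 0% = plate median of compound wells and 100% = probe without SIAE protein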
Target sequence (Q9HAT2 whole entry, looked up): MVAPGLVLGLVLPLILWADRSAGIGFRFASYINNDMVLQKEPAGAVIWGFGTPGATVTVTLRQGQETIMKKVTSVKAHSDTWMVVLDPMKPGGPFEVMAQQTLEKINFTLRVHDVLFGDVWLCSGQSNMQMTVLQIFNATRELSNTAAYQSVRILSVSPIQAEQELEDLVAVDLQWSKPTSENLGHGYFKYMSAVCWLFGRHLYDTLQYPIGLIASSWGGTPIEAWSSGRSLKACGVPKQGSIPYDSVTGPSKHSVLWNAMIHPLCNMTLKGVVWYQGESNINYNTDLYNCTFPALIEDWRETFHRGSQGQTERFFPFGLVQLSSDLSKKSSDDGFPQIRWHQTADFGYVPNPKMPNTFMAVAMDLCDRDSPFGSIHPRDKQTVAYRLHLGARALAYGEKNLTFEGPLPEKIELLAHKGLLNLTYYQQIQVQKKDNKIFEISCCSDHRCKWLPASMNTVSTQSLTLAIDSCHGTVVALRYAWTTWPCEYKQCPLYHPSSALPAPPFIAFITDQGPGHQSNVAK
DDE Tn7 FP inh – inhibitors of Tn7 peptide binding to fibrin DD(E), primary screen, biochemical, fluorescence polarization, human fibrin, Tn7 probe; Fibrinogen beta chain (Homo sapiens), P02675; FP displacement of FITC-Tn7 peptide from fibrin DD(E); 0% = median of compound wells per plate; inhibition, % at 8.3 µM; 370,000 compounds, 0.13% hits;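 active = inhibition above the mean of compounds falling within the control limits plus 3 SD of them, cut at about 14% in these data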;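 also: 0% = plate median of compound wells and 100% = 10 µM Aha-Tn7 peptide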
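Assay system: human fibrin DD(E) protein / Input: 2 µM fibrin DD(E) / Benchmarks: high control of 10 µM Aha-Tn7 peptide / Measured by: fluorescence polarization of the labelled Tn7 tracer / Medium: Tris buffer with calcium and detergent, pH 7.8 / Timing: 10 min compound pre-incubation, 3 h probe incubation at room temperature / Repeats: one replicate per compound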
HTRA1 inhibitor – HTRA1 serine protease inhibitors, primary screen, biochemical, fluorescence polarization, HTS; recombinant HTRA1, FP-rhodamine activity-based probe; inhibition, % at 5.96 µM; 340,000 compounds, 0.5% hits; AID 504803, 2011; in the data active = inhibition above about 36%;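 also: 0% = enzyme with DMSO and 100% = wells lacking enzyme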
ABHD4 inh – ABHD4 inhibitors, primary screen, biochemical, fluorescence polarization, mouse; (Lyso)-N-acylphosphatidylethanolamine lipase (Mus musculus), Q8VD66; purified mABHD4, FP-Rh probe fluorescence polarization; inhibition, % at 8.92 µM; 370,000 compounds, 0.54% hits;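 active = inhibition exceeding the mean over every tested compound plus 3 SD, cut at about 30% in these data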;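 also: 0% = plate median of compound wells and 100% = S159A mutant with DMSO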
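Test system: mouse ABHD4 enzyme, wild type. Reagent: FP-Rh fluorescent activity-based probe, added after compound pre-incubation. Timing: pre-incubation 45 min, probe exposure 60 min, at 25 °C. Technique: FP readout, ex 525 nm / em 598 nm. Benchmarks: high control S159A mutant with DMSO, low control median of compound wells.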
TCR CD3 inh – inhibitors of human TCR-CD3 interaction, primary screen, biochemical, fluorescence, TAMRA-labeled TCR probe; T-cell receptor (TCR); inhibition, % at 9.4 µM; 360,000 compounds, 0.37% hits; in the data active = inhibition above about 19%;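 also: recombinant mutant TCR 2C K166C tagged with TAMRA read by polarization; 0% = receptor in buffer alone and 100% = receptor with positive control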
DDE Tn6 FP inh – inhibitors of Tn6 peptide binding to fibrin DD(E), primary screen, biochemical, fluorescence polarization, human fibrin, Tn6 probe. Fibrin DD(E) TRITC-Tn6 fluorescence polarization displacement. inhibition, % at 8.3 µM. 370,000 compounds, 0.21% hits. AID 720509, 2013;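 active = inhibition above a per-campaign cutoff: mean of compounds within control limits plus 3 SD, cut at about 15% in these data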;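 also: 0% = median of all compound wells on the plate and 100% = blocking peptide control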
SIAE inh conf – human SIAE inhibitors, retest, confirmation, biochemical, fluorescence polarization, FP-Rh probe, triplicate. shares compounds with SIAE inh. SIAE FP-Rh activity-based probe. inhibition, % at 9.66 µM. 2,300 compounds, 13% hits. AID 1117263, 2014;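 active = mean inhibition of the replicates above the hit cutoff set in the primary screen, cut at about 17% in these data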;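 also: 0% = SIAE with DMSO and probe and 100% = probe without SIAE; inhibitors lower polarization as more probe stays unbound to SIAE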
Active calls of the source: *; nt = no result given. In the library only some 1.8% were active in any assay of this set; here they are far more common.

SMILES	SIAE inh	DDE Tn7 FP inh	HTRA1 inhibitor	ABHD4 inh	TCR CD3 inh	DDE Tn6 FP inh	SIAE inh conf
Cc1ccnc(NC(=O)C2CC(=O)N(Cc3ccccc3)C2)c1 (stereo not drawn)	14	9	3	-5	-3	4	nt
CC(C)NC(=O)[C@]1(C#N)CC(=O)N(C)[C@@H]1c1ccccc1	8	-6	nt	5	nt	-4	nt
CN1CCN(C(c2ccc(C(F)(F)F)cc2)c2cc(Cl)c3cccnc3c2O)CC1 (stereo not drawn)	7	-4	nt	-7	-2	-7	nt
c1ccc(CN2CCC3CC2c2ccc(N4CCOCC4)cc23)cc1 (stereo not drawn)	3	-3	3	-2	4	-8	nt
CCCc1cc(=O)[nH]c(SCC(=O)Nc2c(C)cccc2C)n1	nt	nt	6	nt	nt	nt	nt
CC(C)(C)c1ccc(C(=O)NCC(=O)N2CCCCCC2)cc1	21*	4	-6	5	1	1	-2
CCOC(=O)C(O)(C1C(=O)CC(C)(C)CC1=O)C(F)(F)F (stereo not drawn)	33*	-11	3	-1	-3	7	19*
CCOc1ccc(CN2CCNC(=O)C2CC(=O)NCCc2ccccn2)cc1 (stereo not drawn)	0	-2	4	3	-1	1	nt
O=C(O)c1ccc(NCc2cccs2)cc1	18*	-10	6	-2	-2	6	-2
C=CCN1C(=O)[C@H](CC(=O)N2CCN(C(=O)C3CC3)CC2)[C@@]2(C(=O)OCC)CCCC=C12	2	-3	nt	4	nt	-1	nt
COc1cc2ccccc2cc1C(=O)N1CCCCC1	-6	-6	0	-3	6	2	nt
O=C(NCCO)c1nc2ccccc2s1	-5	-7	0	-1	5	3	nt
S=c1[nH]nc(-c2cc(-c3ccccc3)n[nH]2)n1N=Cc1cccc(OCc2ccccc2)c1	-4	1	nt	-2	nt	11	nt
CN(C(=O)c1ccc(NC(=O)C2CCN(C(=O)OC(C)(C)C)CC2)cc1)C1CCC1	-1	-2	-1	6	-1	4	nt
COc1ccc(S(=O)(=O)N(C)C[C@H]2Oc3ccc(NC(=O)CCC(F)(F)F)cc3C(=O)N([C@H](C)CO)C[C@@H]2C)cc1	2	-4	-2	11	8	-5	nt
Cc1ccc(OCC(=O)Nc2cccc3nsnc23)c(C)c1	33*	5	1	1	-2	2	1
COc1ccc(CCN2C(=O)CC(C(N)=O)SC2=Nc2ccc(F)cc2)cc1OC (stereo not drawn)	20*	-3	6	3	2	-1	-5
CCOc1ccc(C(=O)N/N=C/c2ccc(-c3ccc(S(=O)(=O)Nc4ncccn4)cc3)o2)cc1	-6	1	-7	-8	9	-6	nt
O=C(NS(=O)(=O)c1ccccc1[N+](=O)[O-])[C@H]1O[C@@H](n2ccc(=O)[nH]c2=O)[C@H](O)[C@@H]1O	30*	3	nt	-1	4	1	30*
Cc1nc(N2CCN(S(=O)(=O)c3ccc(Br)cc3)CC2)c2c(C)c(C)sc2n1	19*	1	-5	2	4	-2	-7
Cc1ccc2c(C)c(C(=O)NCc3ccc(S(N)(=O)=O)cc3)oc2c1C	-7	-8	3	-12	2	-3	nt
Oc1ccc(N=Nc2nc(-c3ccccc3)c(-c3ccccc3)[nH]2)cc1	37*	-1	-3	-22	2	0	-1
COC(=O)Nc1ncc(CN2CCc3ccccc3C2)s1	78*	4	-3	3	-5	-1	-7
COc1ccc(-c2nc(CS(=O)CC(=O)NC3CCCCC3C)c(C)o2)cc1 (stereo not drawn)	3	8	-1	-2	11	1	nt
